# dFosB activator: mouse delta FosB homodimer activation | P13346 | activation, % at 25 µM | 0.99% of 340,000 active | purified delta FosB, TAMRA-CDK5 oligo fluorescence polarization; percent of positive-control signal above neutral wells | AID 493131;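 active = mean activation above about 17%, with every replicate also reaching it, limit read from the data, passing the limit was not always enough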
# VIM-2 inhibitor: blocks Pseudomonas aeruginosa VIM-2 metallo-beta-lactamase | purified VIM-2, nitrocefin hydrolysis, epi-absorbance fluorescence | inhibition, % at 5.6 µM | 0.89% of 290,000 active | AID 1527;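 active = inhibition above the mean of all tested compounds plus 3 SD, cutoff set per screening run, cut at about 7.5% in these data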;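 note: red hydrolysis product quenches plate fluorescence so inhibitors raise well fluorescence; 0% = enzyme with DMSO and 100% = DMSO without enzyme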
# IMP-1 inh: inhibitors of Pseudomonas aeruginosa IMP-1 metallo-beta-lactamase; purified IMP-1, nitrocefin hydrolysis, epi-absorbance fluorescence; inhibition, % at 5.6 µM; 0.45% of 290,000 active;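 active = inhibition above the mean plus 3 SD of all compounds in the same screening run, cut at about 4.5% in these data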;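 note: 0% = IMP-1 with DMSO and 100% = DMSO wells lacking enzyme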
#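 Assay system: purified recombinant IMP-1 beta-lactamase. Input: IMP-1 0.2 nM before substrate addition. Buffer or medium: Zinc- and detergent-supplemented HEPES buffer, pH 7.1. Schedule: 25 °C, 15 min preincubation, 25 min reaction. Signal: Epi-absorbance fluorescence, 480 nm excitation, 530 nm emission. Evaluation: percent inhibition from optical density relative to buffer-blank wells.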
# m5-HT2A agonist: activates the mouse 5-HT2A serotonin receptor; 0.66% of 360,000 active; P35363; activation, % at 7.6 µM; CHO-K1 mHTR2A beta-arrestin complementation, luminescence; percent of 30 µM serotonin response; AID 624169;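 active = activation above a run cutoff, the mean activation of all tested compounds plus 3 SD, cut at about 14% in these data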;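 note: 0% = plate median of compound wells and 100% = 30 µM serotonin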
# Target sequence (P35363 whole entry, looked up): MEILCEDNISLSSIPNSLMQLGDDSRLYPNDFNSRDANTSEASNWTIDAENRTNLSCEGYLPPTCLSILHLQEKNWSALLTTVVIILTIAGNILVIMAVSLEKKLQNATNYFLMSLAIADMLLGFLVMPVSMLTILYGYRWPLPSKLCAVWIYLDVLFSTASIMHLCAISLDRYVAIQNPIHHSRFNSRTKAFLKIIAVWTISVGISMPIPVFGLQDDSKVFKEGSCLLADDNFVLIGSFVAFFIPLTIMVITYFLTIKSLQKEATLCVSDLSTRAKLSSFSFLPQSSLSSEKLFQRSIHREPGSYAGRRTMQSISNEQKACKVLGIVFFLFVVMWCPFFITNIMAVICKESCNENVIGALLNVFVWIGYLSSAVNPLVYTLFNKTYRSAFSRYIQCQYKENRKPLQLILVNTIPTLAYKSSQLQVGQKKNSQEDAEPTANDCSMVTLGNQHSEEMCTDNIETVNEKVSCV
# Starred values were filed as active, the others as inactive; · = no result given. A selection: hits, their analogues and other compounds. The true share with any hit is near 2.5%.
SMILES,dFosB activator,VIM-2 inhibitor,IMP-1 inh,m5-HT2A agonist
COc1ccc(/C=N/n2c(SC)nnc2-c2ccccc2)c(OC)c1OC,4.3,23.5*,-2.4,-2.0
COc1ccc(/C=N/Nc2nc(NCc3ccco3)nc(Nc3ccc(OC)cc3)n2)cc1,-2.1,-5.2,-4.8,-10.4
CC(=O)Nc1ccc(Cc2nc3c([nH]2)c(=O)n(C)c(=O)n3C)cc1,·,0.5,11.8*,·
Cc1cccn2c(=O)c3cc(C(=O)NCC4CCCO4)c(=N)n(C4CCCCC4)c3nc12 (stereo not drawn),2.7,8.0*,-0.6,-2.1
O=C1C=C(c2ccc(-c3ccccc3)c(F)c2)C[C@@H](c2ccc(F)cc2)C1,-3.2,·,·,2.1
COc1ccc(OC)c(Nc2nc(NCCO)c3ccccc3n2)c1,30.8*,1.7,-1.5,-8.2
O=c1cc(-c2ccc(O)c(-c3c(O)cc(O)c4c(=O)cc(-c5ccc(O)cc5)oc34)c2)oc2cc(O)cc(O)c12,18.0*,-3.0,-1.8,2.1
Cc1cc(NCCO)c2ccccc2n1,8.7,-0.8,-1.8,1.1
COc1cc2c(cc1OC)C(c1ccc(-c3ccc(Cl)c(Cl)c3)o1)=NCC2,52.1*,-1.8,-1.9,-9.4
O=C(NCc1ccccn1)Nc1ccccc1F,1.7,2.2,-2.0,4.4
COc1ccc(CC(=O)Nc2cccc(-c3ccc4nnc(C)n4n3)c2)cc1,72.7*,4.2,-3.2,1.4
O=C(CN1C(=O)NC2(CCOc3ccccc32)C1=O)N1CCCCC1 (stereo not drawn),-1.6,·,·,-1.4
Cc1nc(SCc2ccccc2C#N)n[nH]1,0.6,0.8,4.9*,9.7
Cc1ccc(-c2nn3nnnc3c3ccccc23)cc1C,-5.5,-0.2,-0.2,6.7
CC(=O)Nc1c(-c2ccccc2)nc2ncccn12,-5.1,0.5,-4.1,1.3
COc1ccccc1Cn1nc(C(=O)O)c2ccccc2c1=O,-5.4,1.0,-1.2,-2.4
Cc1noc(C)c1S(=O)(=O)N1CCCC(C(=O)N2CCN(C3CCCCC3)CC2)C1 (stereo not drawn),-0.5,1.0,-0.1,-0.1
CCOC(=O)C1(Cc2cccc(OC)c2)CCN(CC2CC=CCC2)CC1 (stereo not drawn),-3.7,-1.9,-2.7,-3.7
Cc1ccc(NC(=S)N(CCCN2CCCC2)Cc2cccn2Cc2ccc(Cl)cc2)cc1C,31.6*,-2.6,-3.7,-10.2
COc1ccccc1CNC(=O)C(NS(=O)(=O)c1ccc2c(c1)OCCO2)C(C)C (stereo not drawn),28.2*,-1.9,-2.3,-1.5
CC(C)(C)N(Cc1ccccc1)C(=O)COC(=O)C1=NN(c2ccccc2)C(=O)CC1,-11.0,·,·,8.2
COc1ccc(C(N)c2nccc3cc(OC)c(OC)cc23)cc1OC (stereo not drawn),-9.5,7.8*,2.1,2.8
CN1CCN(C(=O)c2cccc(-c3cnc4cnc(-c5ccccc5Oc5ccccc5)cn34)c2)CC1,·,·,·,-4.5
COC(=O)c1ccc(/C=N/NC(=O)CC(=O)NC2CCCCC2)cc1,-5.5,-2.0,-3.4,0.9
COc1ccc(S(=O)(=O)N2CCC(C(=O)N[C@@H](C)C(=O)NCc3ccccc3OC)CC2)cc1,-8.0,-2.2,-1.0,7.9
SMILES,dFosB activator,VIM-2 inhibitor,IMP-1 inh,m5-HT2A agonist
CCOC(=O)[C@@H](NC(=O)/C=C/[C@H]1O[C@@H](n2cc(C)c(=O)[nH]c2=O)C[C@@H]1O)C(C)C,·,·,·,-1.0
CC(=O)Nc1ccc(S(=O)(=O)N[C@@H](C)C(=O)N2CCN(c3ccccn3)CC2)cc1,4.4,·,·,3.9
Cc1c(Cl)cccc1NS(=O)(=O)c1ccc2c(c1)C1C=CCC1C(c1ccc(C(=O)O)cc1)N2 (stereo not drawn),-5.6,-0.7,30.1*,-0.6
CC(C)(C)OC(=O)CNC(=O)c1nc[nH]c1C(=O)N1CCNCC1,-1.9,·,·,7.5
CCCN1CCN(CCCNC(=O)CCNC(=O)Cn2ccc3ccccc3c2=O)CC1,-2.5,0.7,5.4*,-2.3
C=CCN(C(=O)c1ccc(Cl)cc1)c1ccccc1C(=O)NCC(=O)O,0.6,-2.2,-1.6,-2.4
Cc1ccc(Nc2c(-c3ccccn3)nc3cc(C)ccn23)cc1,20.5*,8.3*,-4.3,-15.5
COc1ccc(C2C(C(=O)c3ccco3)=C(O)C(=O)N2c2nnc(C)s2)cc1 (stereo not drawn),1.0,5.5,3.6,-1.7
O=C(/C=C/c1ccccc1Cl)c1ccccc(=O)c1O,-19.3,2.2,11.0*,-4.8
CCCN1CCN(CCCNC(=O)Cn2nc(-c3ccc(C)cc3)ccc2=O)CC1,-4.5,-0.1,6.3*,2.5
Cc1ccccc1C(=O)NC1CCN(C(=O)N(c2ccccc2)c2ccccc2)CC1,2.3,0.1,4.6*,-2.7
Cc1ccc(C)c(CNC(=O)Nc2ccccc2)c1,6.8,0.7,-2.6,-1.7
O=c1c2ccccc2oc2cc(Br)ccc12,-14.2,·,·,0.6
COc1ccc(CNC(=O)CN(C(=O)CCC(=O)Nc2ccccn2)c2cccc(C)c2)cc1,-7.2,-1.8,-2.4,2.4
Cc1cc(C)n(C(=O)c2cccc([N+](=O)[O-])c2)n1,3.7,-1.8,-3.1,-0.1
O=C(NCC(F)(F)F)C1C(=O)Nc2ccccc2C(=O)N1Cc1ccccc1 (stereo not drawn),·,·,·,4.9
COc1ccc(S(=O)(=O)NC(C)C(=O)NCc2ccc3c(c2)OCO3)cc1OC (stereo not drawn),-5.2,-1.0,0.8,-7.5
CCCCN(C)CCNC(=O)c1cc2c(-c3cccc(OC)c3)nn(C)c2s1,-44.9,10.2*,-2.8,-9.8
CC(C)CCN1CCN(Cc2cnc(N3CCCC3)s2)CC1CCO (stereo not drawn),-12.9,-3.8,-2.5,3.0
COc1ccc(C(=O)Nc2cccc(-c3ccc4nncn4n3)c2)cc1OC,-8.3,0.7,-3.2,2.8
Nc1cccc2c1C(=O)N(CCOc1ccccc1F)C2=O,-1.1,0.6,6.8*,2.7
CC(c1ccccc1)n1c(Cn2ncc3ccccc3c2=O)n[nH]c1=S (stereo not drawn),0.3,-1.8,-2.9,3.9
COc1ccc(CC(N)c2csc(NC(=O)c3cc(C(C)(C)C)oc3C)n2)cc1 (stereo not drawn),·,·,·,0.7
Fc1cc(F)cc(Nc2nc(Cl)nc(NC3CCCC3)n2)c1,-2.4,·,·,8.3
COc1cc(NC(=O)C(=O)NCCN2CCNCC2)c(OC)cc1Cl,-3.1,10.2*,-2.0,0.1
COc1ccc(-n2c(=S)[nH]c3cc(C(=O)Nc4cccc(C)c4)ccc3c2=O)cc1,14.6,-2.9,-1.8,3.2
CCCN1Cc2cccc(C(=O)Nc3ccc(CN4CCCC4)cc3)c2C1=O,-41.6,11.6*,-2.2,-1.8
CC(=O)C1=C(O)C(=O)N(CC#N)C1c1cccs1 (stereo not drawn),-5.8,-2.0,6.2*,-0.5
CCOC(=O)c1cc(-c2ccc(/C=C3/C(=O)N(c4ccc(C(=O)O)cc4)N=C3C)o2)ccc1Cl,-4.9,-3.7,-3.9,6.9
Cc1ccc(-c2nc3cc(NS(=O)(=O)c4ccc(C)cc4)ccc3o2)cc1,-6.1,-1.5,-3.5,-6.2
